In ChEMBL document CHEMBL3994592, “Antimicrobial Oligophenalenone Dimers from the Soil Fungus Talaromyces stipitatus” (J Nat Prod, 2016):
≈ marks a conversion by molar mass, not a printed value.

Key:
[1] = system: Staphylococcus aureus; assay: Antibacterial activity against Staphylococcus aureus ATCC 6538 after 24 hrs; format: functional; details: ATCC 6538, 24 h
How it was run: (§1)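 Broth microdilution in LB. Precultures were grown 24 h at 37 °C in 10 mL LB and diluted 1/1000 (OD600 0.01) into 96-well plates. Two-fold serial dilutions were made from 10 mg/mL stocks, 2 µL per 200 µL medium. Plates were incubated 24 h at 37 °C and OD read at 595 nm. MIC is the concentration giving a 90% decrease versus DMSO-only control, obtained by curve fitting.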

[2] = system: Staphylococcus haemolyticus; assay: Antibacterial activity against Staphylococcus haemolyticus MNHN26 after 24 hrs; format: functional; details: MNHN26, 24 h; how it was run: as §1
[3] = system: Enterococcus faecalis; assay: Antibacterial activity against Enterococcus faecalis CIP 103014 after 24 hrs; format: functional; details: CIP 103014, 24 h; how it was run: as §1
[4] = system: Escherichia coli; assay: Antibacterial activity against Escherichia coli ATCC 8739 after 24 hrs; format: functional; details: ATCC 8739, ATCC 8739, 24 h; how it was run: as §1
[5] = system: HeLa; assay: Cytotoxicity against human HeLa cells assessed as reduction in cell viability by MTT assay; format: functional, cell-based
How it was run: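 HeLa cells were seeded at 2500 cells/well, incubated overnight, then exposed in exponential growth to a range of concentrations for four doubling times. Viability was measured by MTT, 4 h at 37 °C, with formazan read at 560 nm. Concentration inhibiting growth by 50% versus untreated controls was taken from dose-survival curves. At least three independent experiments, each in duplicate; cisplatin served as control.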

| Structure (SMILES) | MIC90 [1] [µg/mL] | MIC90 [3] [µg/mL] | MIC [4] [µg/mL] | MIC90 [2] [µg/mL] | IC50 [5] [µM] |
| --- | --- | --- | --- | --- | --- |
| CC(=O)O[C@H]1[C@@H]2C(=O)c3c(C)cc(O)c4c3[C@@]1(COC4=O)C1=C2c2c(C)cc(O)c3c2[C@@](O)(COC3=O)C1=O | 29.3 (≈ 55 µM) | > 30 | > 100 | > 30 | > 100 |
| CO[C@@]12c3c(C)cc(O)c4c3C(=C(O)[C@@H]1[C@]13COC(=O)c5c(O)cc(C)c(c51)C(=O)[C@H]2[C@@H]3OC(C)=O)C=NC4=O | 5 (≈ 9.17 µM) | > 30 | > 100 | 20.4 (≈ 37.4 µM) | 49.5 |
| CN(C)[C@@H]1C(O)=C(C(N)=O)C(=O)[C@@]2(O)C(O)=C3C(=O)c4c(O)cccc4[C@@](C)(O)[C@H]3C[C@@H]12 [TETRACYCLINE] | 0.05 (≈ 0.113 µM) | 0.4 (≈ 0.9 µM) |  | 29.5 (≈ 66.4 µM) |  |

The next lines start with results.

| MIC90 [1] [µg/mL] | MIC90 [3] [µg/mL] | MIC [4] [µg/mL] | Structure (SMILES) | MIC90 [2] [µg/mL] | IC50 [5] [µM] |
| --- | --- | --- | --- | --- | --- |
| 5.2 (≈ 10.1 µM) | 2.4 (≈ 4.65 µM) | > 100 | CC(=O)O[C@H]1[C@@H]2C(=O)c3c(C)cc(O)c4c3[C@@]1(COC4=O)c1c(O)c3c4c(c(O)cc(C)c4c12)C(=O)OC3 | 9.5 (≈ 18.4 µM) |  |
| > 50 | > 50 | > 100 | CC(=O)O[C@H]1[C@@H]2C(=O)c3c(C)cc(O)c4c3[C@@]1(COC4=O)c1c(O)c(C=O)c3cc(O)cc(C)c3c12 | > 50 | > 50 |
| 15.6 (≈ 28.5 µM) | > 30 | > 100 | CO[C@H]1OC(=O)c2c(O)cc(C)c3c4c(c(O)c1c23)[C@]12COC(=O)c3c(O)cc(C)c(c31)C(=O)[C@H]4[C@@H]2OC(C)=O | > 30 | > 50 |
